Bounds are passed on as bounds.

Assay [1] concerns the target T1, 72 kDa type IV collagenase (Homo sapiens, UniProt P08253). In words: Inhibition of human recombinant MMP2 after 30 mins. Summed up:
(§1)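 Enzyme (1.16 U) preincubated 30 min at 37 °C with fragment in 50 mM HEPES, 10 mM CaCl2, 0.05% Brij-35, pH 7.5. Fluorogenic Mca peptide substrate (4 μM final) then added. Rate of fluorescence increase compared with no-inhibitor control (100%). Single-point 25 μM final for the 8-hydroxyquinoline sublibrary. IC50 fitted to dose-response curves from serial dilutions of DMSO stocks.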
Target sequence in this assay (P08253 whole entry, the tested form may be a part): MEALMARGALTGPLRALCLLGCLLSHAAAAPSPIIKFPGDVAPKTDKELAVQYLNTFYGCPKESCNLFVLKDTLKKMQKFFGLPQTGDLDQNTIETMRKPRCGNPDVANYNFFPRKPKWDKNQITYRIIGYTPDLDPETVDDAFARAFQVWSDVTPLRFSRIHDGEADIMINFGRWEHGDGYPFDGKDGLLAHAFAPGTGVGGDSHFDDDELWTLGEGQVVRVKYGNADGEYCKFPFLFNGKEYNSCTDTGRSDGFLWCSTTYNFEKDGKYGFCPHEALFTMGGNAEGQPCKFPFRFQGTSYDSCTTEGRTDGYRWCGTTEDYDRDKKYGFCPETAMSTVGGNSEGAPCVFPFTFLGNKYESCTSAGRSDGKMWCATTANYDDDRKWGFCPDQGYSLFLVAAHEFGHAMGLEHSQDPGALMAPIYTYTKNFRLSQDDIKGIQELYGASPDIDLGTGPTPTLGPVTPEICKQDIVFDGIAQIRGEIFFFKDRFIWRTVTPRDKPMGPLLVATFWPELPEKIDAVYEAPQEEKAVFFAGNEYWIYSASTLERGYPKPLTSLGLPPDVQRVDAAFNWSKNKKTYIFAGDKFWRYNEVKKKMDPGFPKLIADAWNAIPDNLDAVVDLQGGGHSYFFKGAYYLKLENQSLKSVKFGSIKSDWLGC

The target in assay [2] is T1, 72 kDa type IV collagenase. In words: Inhibition of human recombinant MMP2 at 25 uM after 30 mins. Summed up: as §1
Target sequence in this assay (P08253 110-660 limits assumed): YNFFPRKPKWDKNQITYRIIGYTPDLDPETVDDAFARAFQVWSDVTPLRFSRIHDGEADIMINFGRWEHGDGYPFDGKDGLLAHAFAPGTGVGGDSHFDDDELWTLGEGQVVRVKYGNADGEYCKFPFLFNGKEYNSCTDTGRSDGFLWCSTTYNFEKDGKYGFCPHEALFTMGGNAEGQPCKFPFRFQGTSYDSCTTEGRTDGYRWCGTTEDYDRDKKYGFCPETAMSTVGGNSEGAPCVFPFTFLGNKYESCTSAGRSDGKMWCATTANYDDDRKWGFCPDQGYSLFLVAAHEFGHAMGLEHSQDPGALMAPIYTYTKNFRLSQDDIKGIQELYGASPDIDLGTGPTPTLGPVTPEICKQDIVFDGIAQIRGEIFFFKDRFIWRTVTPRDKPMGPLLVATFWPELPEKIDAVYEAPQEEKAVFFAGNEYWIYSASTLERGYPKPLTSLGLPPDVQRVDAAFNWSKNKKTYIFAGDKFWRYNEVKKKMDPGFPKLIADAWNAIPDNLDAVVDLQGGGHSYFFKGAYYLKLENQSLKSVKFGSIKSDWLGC
The target in assay [3] is T2, Polyunsaturated fatty acid 5-lipoxygenase (Homo sapiens) (UniProt P09917).
T2 sequence (whole entry): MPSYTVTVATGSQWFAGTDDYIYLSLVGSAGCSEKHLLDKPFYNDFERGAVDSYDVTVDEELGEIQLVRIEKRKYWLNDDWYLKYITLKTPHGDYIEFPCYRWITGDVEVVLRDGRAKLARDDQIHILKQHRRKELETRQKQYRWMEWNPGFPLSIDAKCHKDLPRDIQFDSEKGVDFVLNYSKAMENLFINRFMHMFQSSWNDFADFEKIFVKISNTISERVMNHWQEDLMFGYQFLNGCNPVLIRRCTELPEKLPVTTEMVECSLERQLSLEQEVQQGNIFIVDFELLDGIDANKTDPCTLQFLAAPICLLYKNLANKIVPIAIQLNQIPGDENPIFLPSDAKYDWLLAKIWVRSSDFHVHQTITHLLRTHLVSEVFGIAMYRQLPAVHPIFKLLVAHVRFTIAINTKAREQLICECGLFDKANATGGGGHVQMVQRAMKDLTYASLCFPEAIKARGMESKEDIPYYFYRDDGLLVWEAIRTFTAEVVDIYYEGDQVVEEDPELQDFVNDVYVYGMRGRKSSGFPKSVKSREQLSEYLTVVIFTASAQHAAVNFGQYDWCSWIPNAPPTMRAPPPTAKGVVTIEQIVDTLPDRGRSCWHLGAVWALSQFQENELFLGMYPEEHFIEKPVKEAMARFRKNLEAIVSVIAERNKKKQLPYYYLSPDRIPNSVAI
In words: Inhibition of human recombinant 5-lipoxygenase at 1 mM after 10 mins by fluorescence assay.

Assay [4] deals with T3, Polyunsaturated fatty acid 5-lipoxygenase (Homo sapiens, UniProt P09917).
T3 sequence (P09917 whole entry): T2 sequence (whole entry)
The assay can be described thus: Inhibition of human recombinant 5-lipoxygenase after 10 mins by fluorescence assay.

For assay [5], the target named is T4, Tyrosinase (Agaricus bisporus) (UniProt O42713).
T4 sequence (whole entry): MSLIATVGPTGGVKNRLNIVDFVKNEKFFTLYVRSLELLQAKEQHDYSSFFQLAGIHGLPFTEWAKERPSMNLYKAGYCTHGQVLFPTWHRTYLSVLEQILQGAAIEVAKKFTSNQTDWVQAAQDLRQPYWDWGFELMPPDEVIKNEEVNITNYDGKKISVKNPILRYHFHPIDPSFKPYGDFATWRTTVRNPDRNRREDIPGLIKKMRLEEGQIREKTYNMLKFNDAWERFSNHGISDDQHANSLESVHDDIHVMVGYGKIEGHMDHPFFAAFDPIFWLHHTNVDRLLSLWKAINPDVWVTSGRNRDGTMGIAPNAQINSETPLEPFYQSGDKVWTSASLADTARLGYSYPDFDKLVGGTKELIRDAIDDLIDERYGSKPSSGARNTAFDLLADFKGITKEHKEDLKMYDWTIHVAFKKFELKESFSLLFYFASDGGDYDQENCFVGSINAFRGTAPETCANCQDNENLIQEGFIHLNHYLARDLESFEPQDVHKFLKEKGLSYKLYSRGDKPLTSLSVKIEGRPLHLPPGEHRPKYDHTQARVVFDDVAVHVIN
As to conditions: at 1 mM.

Assay [6] deals with T5, Interstitial collagenase (Homo sapiens) (UniProt P03956).
T5 sequence (whole entry): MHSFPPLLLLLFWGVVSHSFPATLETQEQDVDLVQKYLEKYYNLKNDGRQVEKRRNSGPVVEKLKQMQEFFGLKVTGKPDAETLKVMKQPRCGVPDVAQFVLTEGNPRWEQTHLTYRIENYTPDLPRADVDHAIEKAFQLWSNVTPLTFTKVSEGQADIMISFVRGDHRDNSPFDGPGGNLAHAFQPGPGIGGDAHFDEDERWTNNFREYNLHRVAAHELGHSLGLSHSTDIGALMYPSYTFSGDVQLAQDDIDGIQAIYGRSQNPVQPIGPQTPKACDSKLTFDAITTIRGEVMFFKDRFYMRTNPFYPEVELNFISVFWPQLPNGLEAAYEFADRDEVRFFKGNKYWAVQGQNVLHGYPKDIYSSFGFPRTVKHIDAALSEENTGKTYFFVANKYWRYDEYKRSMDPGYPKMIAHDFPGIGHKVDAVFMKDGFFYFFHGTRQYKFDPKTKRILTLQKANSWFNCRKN
Conditions: at 1 mM.

Assay [7] concerns the target T1, 72 kDa type IV collagenase. As to conditions: at 1 mM.
Target sequence in this assay (P08253 110-660 limits assumed): as the sequence (P08253 110-660 limits assumed) above
Assay [8] addresses Stromelysin-1 (Homo sapiens) (UniProt P08254). Conditions: at 1 mM.
Assay [9] addresses Neutrophil collagenase (Homo sapiens) (UniProt P22894). Conditions: at 1 mM.
In assay [10] the target is Matrix metalloproteinase-9 (Homo sapiens) (UniProt P14780). As to conditions: at 1 mM.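 Note: recombinant human MMP9, activity read after 30 min.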
The target of assay [11] is T6, Nitric oxide synthase, inducible (Mus musculus) (UniProt P29477).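 Note: recombinant enzyme, activity read out colorimetrically after 40 min.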
T6 sequence (whole entry): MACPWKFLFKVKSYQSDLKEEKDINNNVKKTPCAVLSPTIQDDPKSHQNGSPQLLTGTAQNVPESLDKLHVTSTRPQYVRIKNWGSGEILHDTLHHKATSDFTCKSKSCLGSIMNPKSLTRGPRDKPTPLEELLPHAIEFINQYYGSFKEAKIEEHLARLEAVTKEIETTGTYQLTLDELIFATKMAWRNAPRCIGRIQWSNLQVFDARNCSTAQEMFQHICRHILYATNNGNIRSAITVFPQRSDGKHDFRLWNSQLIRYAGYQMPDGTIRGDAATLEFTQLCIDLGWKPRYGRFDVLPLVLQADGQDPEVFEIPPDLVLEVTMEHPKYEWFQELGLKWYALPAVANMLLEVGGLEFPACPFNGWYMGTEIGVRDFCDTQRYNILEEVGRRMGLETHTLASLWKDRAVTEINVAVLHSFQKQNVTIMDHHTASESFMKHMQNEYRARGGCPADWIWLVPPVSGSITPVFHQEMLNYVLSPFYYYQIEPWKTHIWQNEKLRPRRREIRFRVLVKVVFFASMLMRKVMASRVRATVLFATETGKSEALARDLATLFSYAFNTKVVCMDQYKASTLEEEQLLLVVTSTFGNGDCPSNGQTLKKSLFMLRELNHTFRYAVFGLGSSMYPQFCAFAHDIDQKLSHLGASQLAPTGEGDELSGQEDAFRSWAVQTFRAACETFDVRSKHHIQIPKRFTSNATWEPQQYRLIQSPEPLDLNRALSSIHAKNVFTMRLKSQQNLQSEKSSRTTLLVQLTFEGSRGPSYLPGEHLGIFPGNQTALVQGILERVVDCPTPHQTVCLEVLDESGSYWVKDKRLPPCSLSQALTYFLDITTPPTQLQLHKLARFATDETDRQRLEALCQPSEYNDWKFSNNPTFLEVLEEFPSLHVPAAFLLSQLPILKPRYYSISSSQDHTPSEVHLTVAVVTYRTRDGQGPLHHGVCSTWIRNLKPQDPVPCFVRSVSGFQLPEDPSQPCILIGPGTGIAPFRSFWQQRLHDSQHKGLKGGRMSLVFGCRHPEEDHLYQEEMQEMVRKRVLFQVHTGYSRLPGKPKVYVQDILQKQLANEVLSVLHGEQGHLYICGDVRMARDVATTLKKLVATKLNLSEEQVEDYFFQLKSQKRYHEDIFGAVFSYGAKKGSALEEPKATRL
As to conditions: at 1 mM.

Assay [12] concerns the target T7, Lethal factor (Bacillus anthracis) (UniProt P15917).
T7 sequence (whole entry): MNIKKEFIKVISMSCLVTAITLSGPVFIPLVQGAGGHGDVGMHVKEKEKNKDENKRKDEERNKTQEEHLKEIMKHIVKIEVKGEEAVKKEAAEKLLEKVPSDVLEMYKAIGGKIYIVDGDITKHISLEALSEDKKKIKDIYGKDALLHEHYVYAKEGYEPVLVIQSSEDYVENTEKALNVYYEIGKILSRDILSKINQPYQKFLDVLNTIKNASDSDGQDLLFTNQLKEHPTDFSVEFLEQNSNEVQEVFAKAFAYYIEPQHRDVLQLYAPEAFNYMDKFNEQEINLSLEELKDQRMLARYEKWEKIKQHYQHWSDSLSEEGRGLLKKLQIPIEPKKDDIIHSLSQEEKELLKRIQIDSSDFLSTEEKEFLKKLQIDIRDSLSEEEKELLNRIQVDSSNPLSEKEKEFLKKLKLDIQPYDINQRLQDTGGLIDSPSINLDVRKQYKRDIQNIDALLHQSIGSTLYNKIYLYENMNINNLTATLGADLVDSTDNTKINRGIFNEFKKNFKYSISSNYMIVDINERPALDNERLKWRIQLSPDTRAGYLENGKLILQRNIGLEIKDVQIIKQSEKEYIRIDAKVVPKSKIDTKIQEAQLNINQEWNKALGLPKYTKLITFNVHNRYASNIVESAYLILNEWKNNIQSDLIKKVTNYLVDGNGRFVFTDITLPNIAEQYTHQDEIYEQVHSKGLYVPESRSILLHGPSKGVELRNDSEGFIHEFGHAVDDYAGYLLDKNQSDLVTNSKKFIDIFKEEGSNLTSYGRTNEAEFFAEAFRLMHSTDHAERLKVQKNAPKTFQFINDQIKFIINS
As to conditions: at 1 mM.

A further assay concerns the target T8, Tyrosinase (Agaricus bisporus, UniProt O42713).
T8 sequence (O42713 whole entry): T4 sequence (whole entry)
In words: Inhibition of mushroom tyrosinase after 10 mins.

Chain of Matrix metalloproteinase-9 (Homo sapiens) (P14780 whole entry): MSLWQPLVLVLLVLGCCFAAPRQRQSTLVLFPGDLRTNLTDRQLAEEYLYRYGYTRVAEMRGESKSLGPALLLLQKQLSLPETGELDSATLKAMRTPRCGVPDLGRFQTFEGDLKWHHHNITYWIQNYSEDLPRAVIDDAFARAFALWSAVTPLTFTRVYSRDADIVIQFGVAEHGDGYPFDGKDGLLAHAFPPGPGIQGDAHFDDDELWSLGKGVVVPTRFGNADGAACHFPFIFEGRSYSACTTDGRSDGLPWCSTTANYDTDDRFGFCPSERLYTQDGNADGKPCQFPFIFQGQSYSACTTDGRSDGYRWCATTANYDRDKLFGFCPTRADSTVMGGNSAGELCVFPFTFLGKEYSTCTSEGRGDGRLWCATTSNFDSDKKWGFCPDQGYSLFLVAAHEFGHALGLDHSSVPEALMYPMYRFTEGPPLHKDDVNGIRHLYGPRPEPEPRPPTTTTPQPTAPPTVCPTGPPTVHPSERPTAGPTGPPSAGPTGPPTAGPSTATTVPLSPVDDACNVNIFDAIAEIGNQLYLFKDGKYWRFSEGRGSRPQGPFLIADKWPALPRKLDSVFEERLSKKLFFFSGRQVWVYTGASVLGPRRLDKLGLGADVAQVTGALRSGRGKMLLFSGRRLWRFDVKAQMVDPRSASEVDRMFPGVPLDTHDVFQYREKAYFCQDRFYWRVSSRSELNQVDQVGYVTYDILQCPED
Chain of Stromelysin-1 (Homo sapiens) (P08254 100-477 limits assumed): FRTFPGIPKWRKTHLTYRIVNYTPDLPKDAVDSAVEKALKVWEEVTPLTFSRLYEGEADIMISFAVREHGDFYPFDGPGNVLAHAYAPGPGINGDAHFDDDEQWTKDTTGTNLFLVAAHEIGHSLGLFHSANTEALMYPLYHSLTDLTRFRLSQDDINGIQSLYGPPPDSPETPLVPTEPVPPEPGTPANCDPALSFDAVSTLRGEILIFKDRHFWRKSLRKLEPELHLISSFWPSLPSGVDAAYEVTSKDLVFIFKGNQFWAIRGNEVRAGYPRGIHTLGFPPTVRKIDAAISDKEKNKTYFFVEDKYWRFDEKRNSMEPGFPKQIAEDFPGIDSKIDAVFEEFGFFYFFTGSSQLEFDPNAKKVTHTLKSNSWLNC
Chain of Neutrophil collagenase (Homo sapiens) (P22894 101-467 limits assumed): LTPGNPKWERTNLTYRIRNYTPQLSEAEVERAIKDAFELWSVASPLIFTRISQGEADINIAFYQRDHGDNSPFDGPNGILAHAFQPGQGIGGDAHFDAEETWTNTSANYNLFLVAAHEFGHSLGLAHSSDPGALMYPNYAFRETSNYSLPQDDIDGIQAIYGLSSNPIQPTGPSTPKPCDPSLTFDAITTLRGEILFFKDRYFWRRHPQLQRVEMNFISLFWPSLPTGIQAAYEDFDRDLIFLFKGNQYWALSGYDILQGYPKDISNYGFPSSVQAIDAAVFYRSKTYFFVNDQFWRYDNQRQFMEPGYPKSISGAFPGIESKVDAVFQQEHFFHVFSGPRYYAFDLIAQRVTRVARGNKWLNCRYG

The term IC50 denotes the point on the concentration scale where inhibition reaches its midpoint. Usually inhibition stands for the relative decrease from the control value, in per cent. Turning to `O=S(=O)(Nc1ccc(O)c2ncccc12)c1ccc(F)cc1`, the IC50 in assay [1] is 7.2 µM. Further, the inhibition in assay [2] is above 65%.
Take `O=C(O)c1cc(O)ccc1O` [GENTISIC ACID]: the inhibition was 86% in [3]; 96% in [5]; 13% in assay [6]; 0% in assay [7]; -3% in [8]; 1% in [9]. Further, the inhibition in [10] was determined as 40%; in assay [11], 24%. Further, the IC50 in assay [4] stood at 75 µM.
On to `Oc1cccc2cccnc12` [OXYQUINOLINE], for which the inhibition in assay [3] is 61%; in [12], 56%; in [6], 77%; in assay [7], 94%; in [8], 83%; in assay [9], 92%. The inhibition in [10] is 78%; in assay [11] it was 8%. Besides, the IC50 in assay [1] is 130 µM.
On to `O=C(O)c1cccc(=O)[nH]1`, for which the IC50 at Tyrosinase amounted to 159 µM.
In the case of `CC(=O)NO` [ACETOHYDROXAMIC ACID], in assay [1], the IC50 was determined as 15000 µM. Besides, the inhibition was -2% in assay [5]; 25% in [12]; 10% in assay [6]; 4% in assay [7]; 5% in assay [8]; 5% in assay [9]. For the same molecule, in assay [11], the inhibition was found to be 4%.
On to `O=S(=O)(Nc1ccc(O)c2ncccc12)c1ccccc1`, for which, in [1], the IC50 amounted to 8.8 µM. The inhibition in assay [2] was above 65%.
The matching figures for `O=S(=O)(Nc1ccc2cccnc2c1O)c1ccc(F)cc1`: 3 µM and above 65%.
The matching figures for `O=S(=O)(Nc1ccc2cccnc2c1O)c1ccccc1`: 5.6 µM and above 65%.
Consider `Cc1occc(=S)c1O`, for which the inhibition in [3] was determined as 91%; in assay [5] it was 102%; in assay [12], 96%; in assay [6], 98%; in [7], 100%; in assay [8] it was 98%. In addition, the inhibition stood at 101% in assay [9] and 100% in assay [10]. Moreover, the results for the IC50 (in [4]; against Tyrosinase) were 11 µM and 3.8 µM, respectively.
On to `O=S(=O)(Nc1ccc2cccnc2c1O)c1cccs1`, for which the IC50 in [1] turned out to be 4.3 µM. In addition, the inhibition in assay [2] is above 65%.
On the same counts, the results for `O=S(=O)(Nc1ccc(O)c2ncccc12)c1ccc(-c2ccccc2)cc1` are 10.8 µM and above 65%.
As to `O=c1[nH]ccc(=S)[nH]1`, in assay [1], the IC50 is 121 µM.
For the molecule `Nc1cccc(C(=O)O)c1O`, the inhibition in assay [3] was 72%; in assay [12], 90%; in assay [6] it was 69%; in [7], 70%; in [8], 72%; in [9], 67%. For the same molecule, the inhibition in [10] came to 59%; in assay [11] it was 18%. Besides, in [1], the IC50 amounted to 389 µM.
On to `O=S(=O)(Nc1ccc(O)c2ncccc12)c1cccs1`, for which the IC50 in assay [1] stood at 8.4 µM. Moreover, in assay [2], the inhibition is above 65%.
On the same counts, the results for `O=S(=O)(Nc1ccc2cccnc2c1O)c1ccc(-c2ccccc2)cc1` are 3.9 µM and above 65%.

Source of the values: ChEMBL document CHEMBL1649420, “Identifying chelators for metalloprotein inhibitors using a fragment-based approach” (J Med Chem, 2011).
